From ChEMBL document CHEMBL2331542, “Synthesis and in vitro antibacterial activity of quinolone/naphthyridone derivatives containing 3-alkoxyimino-4-(methyl)aminopiperidine scaffolds” (2013)
In brackets after ≈: the same amount, converted by molar mass.

Assays:
Assay type in all cases: functional
[1] = test system: Escherichia coli; assay: Antibacterial activity against extended-spectrum beta-lactamase-producing Escherichia coli isolate 12-4
Procedure, shortened: (§1)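 MIC determined in vitro by a standard technique and defined as the lowest compound concentration giving complete inhibition of bacterial growth. The Gram-positive and Gram-negative panels were tested alongside gemifloxacin, levofloxacin and ciprofloxacin reference drugs.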

[2] = test system: Escherichia coli; assay: Antibacterial activity against extended-spectrum beta-lactamase-producing Escherichia coli isolate 12-2; procedure, shortened: as §1
[3] = test system: Escherichia coli; assay: Antibacterial activity against extended-spectrum beta-lactamase-producing Escherichia coli isolate 12-1; procedure, shortened: as §1
[4] = test system: Escherichia coli; assay: Antibacterial activity against Escherichia coli isolate 12-5; procedure, shortened: as §1
[5] = test system: Escherichia coli; assay: Antibacterial activity against Escherichia coli isolate 12-4; procedure, shortened: as §1
[6] = test system: Escherichia coli; assay: Antibacterial activity against Escherichia coli isolate 12-1; procedure, shortened: as §1
[7] = test system: Escherichia coli; assay: Antibacterial activity against Escherichia coli ATCC 25922; procedure, shortened: as §1
[8] = test system: Streptococcus pneumoniae; assay: Antibacterial activity against Streptococcus pneumoniae isolate 12-5; procedure, shortened: as §1
[9] = test system: Streptococcus pneumoniae; assay: Antibacterial activity against Streptococcus pneumoniae isolate 12-2; procedure, shortened: as §1
[10] = test system: Staphylococcus epidermidis; assay: Antibacterial activity against methicillin-resistant Staphylococcus epidermidis isolate 12-35
Procedure, shortened: (§2)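 MIC determined in vitro by standard techniques, defined as the lowest compound concentration giving complete inhibition of bacterial growth. Gemifloxacin, levofloxacin and ciprofloxacin were tested alongside as reference drugs.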

[11] = test system: Staphylococcus epidermidis; assay: Antibacterial activity against methicillin-resistant Staphylococcus epidermidis isolate 12-33; procedure, shortened: as §2
[12] = test system: Staphylococcus epidermidis; assay: Antibacterial activity against methicillin-resistant Staphylococcus epidermidis isolate 12-5; procedure, shortened: as §2
[13] = test system: Staphylococcus epidermidis; assay: Antibacterial activity against methicillin-sensitive Staphylococcus epidermidis isolate 12-3; procedure, shortened: as §1
[14] = test system: Staphylococcus epidermidis; assay: Antibacterial activity against methicillin-sensitive Staphylococcus epidermidis isolate 12-2; procedure, shortened: as §1
[15] = test system: Staphylococcus epidermidis; assay: Antibacterial activity against methicillin-sensitive Staphylococcus epidermidis isolate 12-1; procedure, shortened: as §1
[16] = test system: Staphylococcus aureus; assay: Antibacterial activity against methicillin-resistant Staphylococcus aureus isolate 12-15; procedure, shortened: as §2
[17] = test system: Staphylococcus aureus; assay: Antibacterial activity against methicillin-resistant Staphylococcus aureus isolate 12-13; procedure, shortened: as §2
[18] = test system: Staphylococcus aureus; assay: Antibacterial activity against methicillin-resistant Staphylococcus aureus isolate 12-3; procedure, shortened: as §2
[19] = test system: Staphylococcus aureus; assay: Antibacterial activity against methicillin-sensitive Staphylococcus aureus isolate 12-10; procedure, shortened: as §1
[20] = test system: Staphylococcus aureus; assay: Antibacterial activity against methicillin-sensitive Staphylococcus aureus isolate 12-7; procedure, shortened: as §1
[21] = test system: Staphylococcus aureus; assay: Antibacterial activity against methicillin-sensitive Staphylococcus aureus isolate 12-6; procedure, shortened: as §1
[22] = test system: Staphylococcus aureus; assay: Antibacterial activity against Staphylococcus aureus […]; procedure, shortened: as §1
[23] = test system: Pseudomonas aeruginosa; assay: Antibacterial activity against Pseudomonas aeruginosa isolate 12-2; procedure, shortened: as §1
[24] = test system: Pseudomonas aeruginosa; assay: Antibacterial activity against Pseudomonas aeruginosa isolate 12-1; procedure, shortened: as §1
[25] = test system: Pseudomonas aeruginosa; assay: Antibacterial activity against Pseudomonas aeruginosa ATCC 27853; procedure, shortened: as §1
[26] = test system: Klebsiella pneumoniae; assay: Antibacterial activity against extended-spectrum beta-lactamase-producing Klebsiella pneumoniae isolate 12-4; procedure, shortened: as §1
[27] = test system: Klebsiella pneumoniae; assay: Antibacterial activity against extended-spectrum beta-lactamase-producing Klebsiella pneumoniae isolate 12-2; procedure, shortened: as §1
[28] = test system: Klebsiella pneumoniae; assay: Antibacterial activity against extended-spectrum beta-lactamase-producing Klebsiella pneumoniae isolate 12-1; procedure, shortened: as §1
[29] = test system: Klebsiella pneumoniae; assay: Antibacterial activity against Klebsiella pneumoniae isolate 12-4; procedure, shortened: as §1
[30] = test system: Klebsiella pneumoniae; assay: Antibacterial activity against Klebsiella pneumoniae isolate 12-2; procedure, shortened: as §1
[31] = test system: Klebsiella pneumoniae; assay: Antibacterial activity against Klebsiella pneumoniae isolate 12-1; procedure, shortened: as §1

Compound: CNC1CCN(c2c(F)cc3c(=O)c(C(=O)O)cn4c3c2OC[C@@H]4C)C/C1=N\OC (some centres undefined)
- MIC [1]: 16 µg/mL (≈ 38.2 µM)
- MIC [2]: > 128 µg/mL
- MIC [3]: 128 µg/mL (≈ 306 µM)
- MIC [4]: 128 µg/mL (≈ 306 µM)
- MIC [5]: 128 µg/mL (≈ 306 µM)
- MIC [6]: 8 µg/mL (≈ 19.1 µM)
- MIC [7]: 0.25 µg/mL (≈ 0.597 µM)
- MIC [8]: 1 µg/mL (≈ 2.39 µM)
- MIC [9]: 1 µg/mL (≈ 2.39 µM)
- MIC [10]: 0.125 µg/mL (≈ 0.299 µM)
- MIC [11]: < 0.008 µg/mL
- MIC [12]: 0.125 µg/mL (≈ 0.299 µM)
- MIC [13]: 0.5 µg/mL (≈ 1.19 µM)
- MIC [14]: 2 µg/mL (≈ 4.78 µM)
- MIC [15]: 0.5 µg/mL (≈ 1.19 µM)
- MIC [16]: 1 µg/mL (≈ 2.39 µM)
- MIC [17]: 1 µg/mL (≈ 2.39 µM)
- MIC [18]: 1 µg/mL (≈ 2.39 µM)
- MIC [19]: 0.25 µg/mL (≈ 0.597 µM)
- MIC [20]: 1 µg/mL (≈ 2.39 µM)
- MIC [21]: 0.25 µg/mL (≈ 0.597 µM)
- MIC [22]: 0.25 µg/mL (≈ 0.597 µM)
- MIC [23]: 8 µg/mL (≈ 19.1 µM)
- MIC [24]: 8 µg/mL (≈ 19.1 µM)
- MIC [25]: 4 µg/mL (≈ 9.56 µM)
- MIC [26]: 0.5 µg/mL (≈ 1.19 µM)
- MIC [27]: 16 µg/mL (≈ 38.2 µM)
- MIC [28]: 16 µg/mL (≈ 38.2 µM)
- MIC [29]: 0.5 µg/mL (≈ 1.19 µM)
- MIC [30]: 1 µg/mL (≈ 2.39 µM)
- MIC [31]: 1 µg/mL (≈ 2.39 µM)

Compound: CNC1CCN(c2nc3c(cc2F)c(=O)c(C(=O)O)cn3-c2ccc(F)cc2F)C/C1=N\OC (centres undefined)
- MIC [1]: 32 µg/mL (≈ 67.3 µM)
- MIC [2]: > 128 µg/mL
- MIC [3]: > 128 µg/mL
- MIC [4]: > 128 µg/mL
- MIC [5]: > 128 µg/mL
- MIC [6]: 8 µg/mL (≈ 16.8 µM)
- MIC [7]: 0.125 µg/mL (≈ 0.263 µM)
- MIC [8]: 0.06 µg/mL (≈ 0.126 µM)
- MIC [9]: 0.06 µg/mL (≈ 0.126 µM)
- MIC [10]: 0.015 µg/mL (≈ 0.0316 µM)
- MIC [11]: 0.015 µg/mL (≈ 0.0316 µM)
- MIC [12]: 0.015 µg/mL (≈ 0.0316 µM)
- MIC [13]: 0.125 µg/mL (≈ 0.263 µM)
- MIC [14]: 0.5 µg/mL (≈ 1.05 µM)
- MIC [15]: 0.125 µg/mL (≈ 0.263 µM)
- MIC [16]: 0.03 µg/mL (≈ 0.0631 µM)
- MIC [17]: 0.03 µg/mL (≈ 0.0631 µM)
- MIC [18]: 0.03 µg/mL (≈ 0.0631 µM)
- MIC [19]: 0.03 µg/mL (≈ 0.0631 µM)
- MIC [20]: 0.06 µg/mL (≈ 0.126 µM)
- MIC [21]: 0.03 µg/mL (≈ 0.0631 µM)
- MIC [22]: 0.125 µg/mL (≈ 0.263 µM)
- MIC [23]: 8 µg/mL (≈ 16.8 µM)
- MIC [24]: 4 µg/mL (≈ 8.41 µM)
- MIC [25]: 8 µg/mL (≈ 16.8 µM)
- MIC [26]: 1 µg/mL (≈ 2.1 µM)
- MIC [27]: 32 µg/mL (≈ 67.3 µM)
- MIC [28]: 64 µg/mL (≈ 135 µM)
- MIC [29]: 1 µg/mL (≈ 2.1 µM)
- MIC [30]: 1 µg/mL (≈ 2.1 µM)
- MIC [31]: 1 µg/mL (≈ 2.1 µM)

Compound: CCO/N=C1\CN(c2c(F)cc3c(=O)c(C(=O)O)cn(C4CC4)c3c2F)CCC1NC (centres undefined)
- MIC [1]: 16 µg/mL (≈ 36.8 µM)
- MIC [2]: > 128 µg/mL
- MIC [3]: > 128 µg/mL
- MIC [4]: > 128 µg/mL
- MIC [5]: > 128 µg/mL
- MIC [6]: 8 µg/mL (≈ 18.4 µM)
- MIC [7]: 16 µg/mL (≈ 36.8 µM)
- MIC [8]: 1 µg/mL (≈ 2.3 µM)
- MIC [9]: 0.5 µg/mL (≈ 1.15 µM)
- MIC [10]: 1 µg/mL (≈ 2.3 µM)
- MIC [11]: 1 µg/mL (≈ 2.3 µM)
- MIC [12]: 1 µg/mL (≈ 2.3 µM)
- MIC [13]: 0.5 µg/mL (≈ 1.15 µM)
- MIC [14]: 1 µg/mL (≈ 2.3 µM)
- MIC [15]: 0.5 µg/mL (≈ 1.15 µM)
- MIC [16]: 0.5 µg/mL (≈ 1.15 µM)
- MIC [17]: 0.5 µg/mL (≈ 1.15 µM)
- MIC [18]: 0.5 µg/mL (≈ 1.15 µM)
- MIC [19]: 0.125 µg/mL (≈ 0.288 µM)
- MIC [20]: 128 µg/mL (≈ 295 µM)
- MIC [21]: 0.5 µg/mL (≈ 1.15 µM)
- MIC [22]: 0.5 µg/mL (≈ 1.15 µM)
- MIC [23]: 16 µg/mL (≈ 36.8 µM)
- MIC [24]: 16 µg/mL (≈ 36.8 µM)
- MIC [25]: 16 µg/mL (≈ 36.8 µM)
- MIC [26]: > 128 µg/mL
- MIC [27]: 16 µg/mL (≈ 36.8 µM)
- MIC [28]: 16 µg/mL (≈ 36.8 µM)
- MIC [29]: 1 µg/mL (≈ 2.3 µM)
- MIC [30]: 1 µg/mL (≈ 2.3 µM)
- MIC [31]: 2 µg/mL (≈ 4.6 µM)

Compound: CO/N=C1\CN(c2c(F)cc3c(=O)c(C(=O)O)cn(C4CC4)c3c2OC)CCC1N (centres undefined)
- MIC [1]: 16 µg/mL (≈ 38.2 µM)
- MIC [2]: 64 µg/mL (≈ 153 µM)
- MIC [3]: 64 µg/mL (≈ 153 µM)
- MIC [4]: 64 µg/mL (≈ 153 µM)
- MIC [5]: 128 µg/mL (≈ 306 µM)
- MIC [6]: 2 µg/mL (≈ 4.78 µM)
- MIC [7]: 4 µg/mL (≈ 9.56 µM)
- MIC [8]: 2 µg/mL (≈ 4.78 µM)
- MIC [9]: 0.25 µg/mL (≈ 0.597 µM)
- MIC [10]: 0.25 µg/mL (≈ 0.597 µM)
- MIC [11]: 2 µg/mL (≈ 4.78 µM)
- MIC [12]: 0.25 µg/mL (≈ 0.597 µM)
- MIC [13]: 0.25 µg/mL (≈ 0.597 µM)
- MIC [14]: 0.5 µg/mL (≈ 1.19 µM)
- MIC [15]: 0.25 µg/mL (≈ 0.597 µM)
- MIC [16]: 0.25 µg/mL (≈ 0.597 µM)
- MIC [17]: 0.25 µg/mL (≈ 0.597 µM)
- MIC [18]: 0.25 µg/mL (≈ 0.597 µM)
- MIC [19]: 0.125 µg/mL (≈ 0.299 µM)
- MIC [20]: 8 µg/mL (≈ 19.1 µM)
- MIC [21]: 0.25 µg/mL (≈ 0.597 µM)
- MIC [22]: 0.06 µg/mL (≈ 0.143 µM)
- MIC [23]: 16 µg/mL (≈ 38.2 µM)
- MIC [24]: 16 µg/mL (≈ 38.2 µM)
- MIC [25]: 4 µg/mL (≈ 9.56 µM)
- MIC [26]: 64 µg/mL (≈ 153 µM)
- MIC [27]: 16 µg/mL (≈ 38.2 µM)
- MIC [28]: 8 µg/mL (≈ 19.1 µM)
- MIC [29]: 0.5 µg/mL (≈ 1.19 µM)
- MIC [30]: 2 µg/mL (≈ 4.78 µM)
- MIC [31]: 2 µg/mL (≈ 4.78 µM)
